The values that follow come from ChEMBL document CHEMBL1128551, “Decapeptide agonists of human C5a: the relationship between conformation and neutrophil response” (J Med Chem, 1995).

Where a SMILES comes first, the peptide text is derived from it. A value given as a limit tells only on which side of the number the result lay.

This experiment deals with T1, C5a anaphylatoxin chemotactic receptor 1 (Homo sapiens, UniProt P21730).
T1 sequence (P21730 whole entry): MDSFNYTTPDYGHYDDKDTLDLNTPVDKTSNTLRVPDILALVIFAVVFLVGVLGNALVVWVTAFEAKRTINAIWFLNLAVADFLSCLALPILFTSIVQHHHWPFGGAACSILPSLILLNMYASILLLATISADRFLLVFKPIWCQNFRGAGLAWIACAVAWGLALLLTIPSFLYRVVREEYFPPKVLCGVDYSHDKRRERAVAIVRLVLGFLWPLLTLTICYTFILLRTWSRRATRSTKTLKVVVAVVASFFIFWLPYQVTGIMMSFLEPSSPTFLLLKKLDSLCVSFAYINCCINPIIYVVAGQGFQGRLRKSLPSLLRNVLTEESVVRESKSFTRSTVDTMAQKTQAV
Nature of the experiment: Release of beta-glucuronidase from human polymorphonuclear leukocytes(PMN). The format is functional. The method in brief: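 Human PMNs pretreated with cytochalasin B (5 μg/mL, 10 min, 37 °C). 10^6 cells incubated with stimulant 60 min at 37 °C, then centrifuged. Supernatant reacted with 0.01 M p-nitrophenyl β-D-glucuronide in 0.1 M sodium acetate pH 4 for 18 h, in triplicate. Stopped with 0.4 M glycine pH 10. EC50 from dose-response.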

On to `CSCC[C@H](NC(=O)[C@H](CC(=O)O)NC(=O)[C@H](CCCCN)NC(=O)[C@H](Cc1ccccc1)NC(=O)[C@H](CO)NC(=O)[C@@H](N)Cc1ccc(O)cc1)C(=O)N[C@@H](CCC(N)=O)C(=O)N[C@@H](CC(C)C)C(=O)N1CCC[C@H]1C(=O)N[C@@H](CCCNC(=N)N)C(=O)O`, for which the EC50 – broadly, the concentration that produces a half-maximal response – is greater than 1000 µM.
Compound `CSCC[C@H](NC(=O)[C@H](CC(=O)O)NC(=O)[C@H](CCCCN)NC(=O)[C@H](Cc1ccccc1)NC(=O)[C@H](CO)NC(=O)[C@@H](N)Cc1ccc(O)cc1)C(=O)N1CCC[C@H]1C(=O)N[C@@H](C)C(=O)NCC(=O)N[C@@H](CCCNC(=N)N)C(=O)O` showed an EC50 of 680 µM.
In turn, `CC(C)C[C@H](NC(=O)[C@@H]1CCCN1C(=O)[C@H](C)NC(=O)[C@H](CC(=O)O)NC(=O)[C@H](CCCCN)NC(=O)[C@H](Cc1ccccc1)NC(=O)[C@H](CO)NC(=O)[C@@H](N)Cc1ccc(O)cc1)C(=O)NCC(=O)N[C@@H](CCCNC(=N)N)C(=O)O` returned an EC50 of 207 µM.
The figure for `CSCC[C@H](NC(=O)[C@H](CC(=O)O)NC(=O)[C@H](CCCCN)NC(=O)[C@H](Cc1ccccc1)NC(=O)[C@H](CO)NC(=O)[C@@H](N)Cc1ccc(O)cc1)C(=O)N1CCC[C@H]1C(=O)N[C@@H](CC(C)C)C(=O)NCC(=O)N[C@@H](CCCNC(=N)N)C(=O)O` is 80 µM; for `CC(C)C[C@H](NC(=O)[C@@H]1CCCN1C(=O)[C@H](CS)NC(=O)[C@H](CC(=O)O)NC(=O)[C@H](CCCCN)NC(=O)[C@H](Cc1ccccc1)NC(=O)[C@H](CO)NC(=O)[C@@H](N)Cc1ccc(O)cc1)C(=O)N[C@@H](CS)C(=O)N[C@@H](CCCNC(=N)N)C(=O)O` (H-YSFKDCPLCR-OH) it is greater than 1000 µM; for H-ISHKDMQLGR-OH it is 0.0123 µM.
H-YSFKDCPLGR-OH displayed an EC50 greater than 1000 µM.
H-YSFKDMQLGR-OH: the concentration for a half-maximal effect (EC50) amounted to 520 µM.
The figure for H-YSFKDMQPGR-OH is 42 µM; for H-YSFKGLLLGR-OH it is 27.7 µM; for H-YSFKGMLLGR-OH it is 70 µM.
